High-throughput results (PubChem BioAssay)
Compounds with a hit are over-represented: about 2.2% of the library has one in this group of screens.
V-ATPase pHluor – regulators of yeast V-ATPase proton transport. S. cerevisiae, pHLuorin cytosolic pH fluorescence. response, % at 10 µM. actives 0.37% (n = 350,000). AID 504577; in the data active = response mostly above about 7.3%, no sharp cut-off; inactive = mostly below about 5.4%; also: actives read high
GAA850 FXN act – increases GAA850 frataxin promoter reporter activity; actives 0.56% (n = 360,000); activation, % at 6 µM; AID 540364; HEK293 lucGAA850 FXN promoter luciferase reporter, 24 h; percent of 10 µM SAHA response;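 active = activation above the average of all compounds screened plus 3 SD, cutoff fixed separately per campaign, cut at about 7.5% in these data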;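 also: 0% = DMSO wells and 100% = 10 µM SAHA wells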
GalR3 antagonist – blocks the human galanin receptor 3. inhibition, % at 3 µM. actives 0.44% (n = 360,000). HEK293 GalR3-CNG cAMP membrane potential fluorescence; galR3 body fused to GalR1 C-terminus. AID 651719. O60755;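 active = inhibition above the screen-wide average plus 3 SD, cut at about 13% in these data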;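 also: forskolin and galanin both at EC90 stimulate the cells; cAMP rise reported by CNG channel membrane potential dye signal; 0% = forskolin plus galanin with DMSO and 100% = forskolin alone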
Target sequence (O60755 1-299 limits assumed): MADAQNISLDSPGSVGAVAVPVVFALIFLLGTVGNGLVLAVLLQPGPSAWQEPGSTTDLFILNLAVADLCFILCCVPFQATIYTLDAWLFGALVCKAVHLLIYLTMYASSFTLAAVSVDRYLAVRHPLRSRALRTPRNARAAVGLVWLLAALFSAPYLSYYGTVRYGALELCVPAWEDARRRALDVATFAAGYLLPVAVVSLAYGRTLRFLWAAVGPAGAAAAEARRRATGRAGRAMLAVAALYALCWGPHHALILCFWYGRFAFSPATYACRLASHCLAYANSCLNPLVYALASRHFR
NR2E3 ag-1 – NR2E3 (human) agonism | inhibition of corepressor binding, % at 4.78 µM | Q9Y5X4 | AID 2300 | GST-NR2E3/biotin-RetCOR TR-FRET, 1536-well | actives 0.12% (n = 320,000);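 active = percent inhibition above the cutoff of mean plus 3 SD of all tested compounds, set per screening campaign, cut at about 20% in these data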;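 also: 0% = DMSO wells and 100% = biotin wells as full block of FRET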
Target sequence (Q9Y5X4 whole entry, looked up): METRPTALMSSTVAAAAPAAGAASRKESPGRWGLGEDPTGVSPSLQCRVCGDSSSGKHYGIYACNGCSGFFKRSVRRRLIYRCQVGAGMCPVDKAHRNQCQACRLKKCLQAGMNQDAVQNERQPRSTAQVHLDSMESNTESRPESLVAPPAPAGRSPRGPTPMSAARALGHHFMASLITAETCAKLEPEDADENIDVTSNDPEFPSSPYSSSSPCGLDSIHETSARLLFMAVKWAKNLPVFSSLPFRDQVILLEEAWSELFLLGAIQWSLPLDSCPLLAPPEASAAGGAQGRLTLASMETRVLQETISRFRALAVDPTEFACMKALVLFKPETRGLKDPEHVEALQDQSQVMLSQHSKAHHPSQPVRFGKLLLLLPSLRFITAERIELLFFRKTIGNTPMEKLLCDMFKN
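Material: NR2E3–RetCOR corepressor complex | Quantity: 1.35 nM GST-tagged NR2E3 final | Schedule: 5 h at 4 °C | Replication: Singlicate compound wells | Reagent: RetCOR corepressor, biotinylated, 7 nM | Controls: Biotin wells as high control, 0.6% DMSO wells as low control | Signal: TR-FRET, Eu(K)-anti-GST donor, streptavidin-D2 acceptor, ex 340, em 617/671 nm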
Env fusion inh – HIV envelope-mediated fusion inhibition; HeLa-JRFL Env/CEM21 cell fusion, luciferase; inhibition, % at 12.3 µM; actives 1.1% (n = 360,000);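 active = mean replicate inhibition score of at least 50 and every replicate individually at or above 50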;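 also: 0% = plate neutral controls and 100% = maraviroc near 300 nM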
NR2E3 ag-2 – human photoreceptor-specific nuclear receptor agonism. CHO-S Gal4-NCOR/VP16-NR2E3 two-hybrid, luciferase. actives 0.35% (n = 360,000). inhibition of corepressor binding, % at 3.98 µM;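 active = inhibition above the mean of all tested compounds plus 3 SD, cut at about 70% in these data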;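 also: 0% = DMSO with NR2E3 transfected cells and 100% = cells lacking NR2E3 construct; higher means lower luciferase signal from less NR2E3 corepressor binding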
NR2E3 ag confirm – confirmation of human NR2E3 agonists; inhibition, % at 3.98 µM; AID 624378; shares compounds with NR2E3 ag-2; actives 51% (n = 2,300); CHO-S mammalian two-hybrid NR2E3-NCOR, luciferase luminescence;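 active = average inhibition above a cutoff equal to the mean inhibition of all tested compounds plus one SD, cut at about 70% in these data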;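 also: 0% = DMSO in NR2E3 cells and 100% = DMSO in cells lacking NR2E3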
GAL4-VP16 luc – counter-screen for NR2E3 agonists: GAL4-VP16 reporter inhibitors; CHO-S GAL4-VP16 luciferase reporter, luminescence; shares compounds with NR2E3 ag-2; inhibition, % at 3.98 µM; AID 624379; actives 29% (n = 2,300);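 active = mean inhibition above a cutoff equal to the average over all tested compounds plus one standard deviation, cut at about 70% in these data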;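 also: luciferase from a UAS reporter driven by GAL4-VP16 transactivation; 0% = DMSO with VP16-transfected cells and 100% = DMSO with cells lacking VP16; higher means less reporter light so more repression of VP16 activity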
The depositor's hits bear a star; [ ] = dose if it differs, or a comment.

Cc1cccc(NC(=S)N=Nc2c(O)n(CN3CCOCC3)c3ccccc23)c1C was read as V-ATPase pHluor -4, GAA850 FXN act -2, GalR3 antagonist 0, NR2E3 ag-1 0, Env fusion inh 18, NR2E3 ag-2 72*, NR2E3 ag confirm 15 and GAL4-VP16 luc 22.
Screening CNc1nc(-c2ccc(S(=O)(=O)N3CCCCC3)cc2)cs1 returned V-ATPase pHluor -1, GAA850 FXN act 1, GalR3 antagonist -6, NR2E3 ag-1 7, NR2E3 ag-2 54, NR2E3 ag confirm -27 and GAL4-VP16 luc -7.
For C[C@@H]1CN([C@@H](C)CO)C(=O)c2cc(NC(=O)c3ccccc3)ccc2O[C@@H](C)CCCCO[C@H]1CN(C)Cc1ccc2c(c1)OCO2 the results were Env fusion inh 4[16.7 µM].
`O=C(c1csc2ccccc12)N1CCN(c2ccc(Cl)c(Cl)c2)CC1` gave V-ATPase pHluor -1, GAA850 FXN act -1, GalR3 antagonist 3, NR2E3 ag-1 2, Env fusion inh 5, NR2E3 ag-2 57, NR2E3 ag confirm 81* and GAL4-VP16 luc 61.
CC1Cc2cc(S(=O)(=O)N3CCN(c4ccc(Cl)cc4)CC3)ccc2N1C(=O)C1CC1 (stereo not given) was read as V-ATPase pHluor -2, GAA850 FXN act -1, GalR3 antagonist -2, NR2E3 ag-1 1, Env fusion inh 8 and NR2E3 ag-2 14.
CCOc1ccc(N(CC(=O)NC2CCCCC2)C(=O)Cn2nnc(-c3ccc(C)o3)n2)cc1 was read as V-ATPase pHluor -3, GAA850 FXN act 1, GalR3 antagonist -8, Env fusion inh -1 and NR2E3 ag-2 -30.
CC[C@H](C)[C@@H]1NC(=O)[C@@H](CC(C)C)NC(=O)[C@H](C(C)C)NC(=O)[C@H]2CSSC[C@H](NC1=O)C(=O)N2 was read as GalR3 antagonist -2, Env fusion inh 69*, NR2E3 ag-2 102*, NR2E3 ag confirm 100* and GAL4-VP16 luc 98*.
O=[N+]([O-])c1ccc2c(c1)ncn2CCc1ccccc1 was read as V-ATPase pHluor 7, GAA850 FXN act 2, GalR3 antagonist -2, Env fusion inh 3, NR2E3 ag-2 76*, NR2E3 ag confirm -8 and GAL4-VP16 luc -11.
For CN1CCN(S(=O)C23CC4CC(CC(C4)C2)C3)CC1 (stereo not given) the results were V-ATPase pHluor 2, GAA850 FXN act 0, GalR3 antagonist -6, NR2E3 ag-1 -3, Env fusion inh -22 and NR2E3 ag-2 17.
CN(C)C(=O)[C@@H]1[C@@H](CO)[C@@H]2Cn3c(ccc(-c4ccncc4)c3=O)[C@H]1N2CC1CC1 was read as Env fusion inh -1[16.7 µM].
O=C(C[C@@H]1CC[C@H]2[C@@H](COC[C@@H](O)CN2Cc2cc(F)ccc2F)O1)NCc1ccc(Cl)cc1 was read as Env fusion inh 17[16.7 µM].
Screening CC(=O)N1c2ccc(S(=O)(=O)NCC3CCC(C(=O)Nc4cc(C)ccn4)CC3)cc2CC1C (stereo not given) returned V-ATPase pHluor -1, GAA850 FXN act 2, GalR3 antagonist -10, NR2E3 ag-1 1, Env fusion inh 38, NR2E3 ag-2 48, NR2E3 ag confirm 52 and GAL4-VP16 luc 40.
For CN(Cc1ccccc1F)c1ncnc2sccc12 the results were V-ATPase pHluor -3, GAA850 FXN act 1, GalR3 antagonist -11, NR2E3 ag-1 6, Env fusion inh 11 and NR2E3 ag-2 -9.
`Cc1nnc(N/N=C/c2cc([N+](=O)[O-])c(N3CCC(C)CC3)cc2N2CCC(C)CC2)n1N` gave V-ATPase pHluor 2, GAA850 FXN act 1, GalR3 antagonist -4, NR2E3 ag-1 0, Env fusion inh -13 and NR2E3 ag-2 -4.
`N#CCc1ccc(NC(=O)/C=C/c2ccc([N+](=O)[O-])o2)cc1` gave V-ATPase pHluor 1, GAA850 FXN act -16, NR2E3 ag-2 50, NR2E3 ag confirm 61 and GAL4-VP16 luc 31.
Screening O=S(=O)(Nc1cccc2ncccc12)c1cccs1 returned V-ATPase pHluor 3, GAA850 FXN act -17, NR2E3 ag-1 3, NR2E3 ag-2 97*, NR2E3 ag confirm 48 and GAL4-VP16 luc 24.
For O=C(CCN1CCCCC1)NCC[C@@H]1CC[C@@H](NC(=O)C2CCOCC2)[C@@H](CO)O1 the results were Env fusion inh -4[16.7 µM].
Clc1cccc(Cc2c(-c3ccco3)nc3c4ccccc4ccn23)c1 was read as GalR3 antagonist -2, Env fusion inh 7 and NR2E3 ag-2 -110.
`CC(=NNC(=S)Nc1ccc(C)cc1)c1ccccn1` gave V-ATPase pHluor -6, GAA850 FXN act -6, GalR3 antagonist -3, Env fusion inh 3, NR2E3 ag-2 71*, NR2E3 ag confirm -24 and GAL4-VP16 luc 5.
`C[C@H]1CN([C@@H](C)CO)C(=O)Cc2cc(NS(C)(=O)=O)ccc2O[C@H]1CN(C)C(=O)Nc1ccc(C(F)(F)F)cc1` gave Env fusion inh 6[16.7 µM].
Cc1ccc(CN2CC(C(=O)Nc3ncc(C)s3)CC2=O)cc1 (stereo not given) was read as V-ATPase pHluor -1, GAA850 FXN act 2, GalR3 antagonist -5, NR2E3 ag-2 83*, NR2E3 ag confirm 83* and GAL4-VP16 luc 17.
For Cc1onc(-c2ccccc2)c1-c1nc2cc(Cl)ccc2c(=O)o1 the results were V-ATPase pHluor -1, GAA850 FXN act 0, GalR3 antagonist -2, NR2E3 ag-1 4, Env fusion inh 5 and NR2E3 ag-2 -19.
For C[C@@H]1CN([C@H](C)CO)C(=O)c2cc(NC(=O)Nc3ccc4c(c3)OCO4)ccc2O[C@@H](C)CCCCO[C@H]1CN(C)S(=O)(=O)c1ccc(Cl)cc1 the results were Env fusion inh -11[16.7 µM].
`O=C(CC(=O)c1cc(Cl)ccc1O)c1ccccc1` gave V-ATPase pHluor 2, GAA850 FXN act 4, GalR3 antagonist -8, NR2E3 ag-1 -2 and NR2E3 ag-2 -40.
`O=C(Nc1ccc2c(c1)[C@H]1C[C@H](CC(=O)N3CCCCC3)O[C@@H](CO)[C@H]1O2)c1ccc2c(c1)OCO2` gave Env fusion inh 26[16.7 µM].
For Cc1sc2ncnc(NCc3ccccc3)c2c1C the results were V-ATPase pHluor 0, GAA850 FXN act 1, GalR3 antagonist 1, NR2E3 ag-1 2, NR2E3 ag-2 67, NR2E3 ag confirm 89* and GAL4-VP16 luc 71*.
